Measured values from the RNAGym collection of RNA variant scans (doi:10.1002/anie.201605470).

B1: Osa-1-4 twister ribozyme (parent)
chain: CCGCCUAACACUGCCAAUGCCGGUCCCAAGCCCGGAUAAAAGUGGAGGGGGCGG

Variants of: B1
Experiment: self-cleavage, relative activity (ratio to wild type); higher = more cleavage; co-transcriptional
In short: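 The 48 positions downstream of the cleavage site in a 54-nucleotide Oryza sativa twister ribozyme template were synthesised at 97 % wild-type base and 1 % of each other base. The template was transcribed in vitro at 37 °C for 2 h, with self-cleavage allowed during transcription. Reads with or without upstream sequence after deep sequencing marked cleavage status, and relative activity is fraction cleaved normalised to wild type.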
CCGCCUCACACUGCCAAUGCUGGUCCCAAGCCCGGAUAAAAGUGGAGGGGGCGG [A7C C21U] showed a self-cleavage of 0.04. Work on CCGCCUCACACUGCCAAUGCAGGUCCCAAGCCCGGAUAAAAGUGGAGGGGGCGG [A7C C21A] yielded a self-cleavage of 0.06. CCGCCUCACACUGCCAAUGCGGGUCCCAAGCCCGGAUAAAAGUGGAGGGGGCGG [A7C C21G] gave a self-cleavage of 0.01. For CCGCCUCACACUGCCAAUGCCGGUCCGAAGCCCGGAUAAAAGUGGAGGGGGCGG [A7C C27G], the self-cleavage was 0.02. For CCGCCUCACACUGCCAAUGCCGGUCCUAAGCCCGGAUAAAAGUGGAGGGGGCGG [A7C C27U], the self-cleavage was 0.03. With CCGCCUCACACUGCCAAUGCCGGUCCAAAGCCCGGAUAAAAGUGGAGGGGGCGG [A7C C27A] the self-cleavage was 0.06. With CCGCCUCACACUGCCAAUGCCGGUCGCAAGCCCGGAUAAAAGUGGAGGGGGCGG [A7C C26G] the self-cleavage was 0.02. Variant CCGCCUCACACUGCCAAUGCCGGUCUCAAGCCCGGAUAAAAGUGGAGGGGGCGG [A7C C26U] has a self-cleavage of 0.05. In the case of CCGCCUCACACUGCCAAUGCCGGUCACAAGCCCGGAUAAAAGUGGAGGGGGCGG [A7C C26A], the self-cleavage is reported as 0.03. For CCGCCUCACACUGCCAAUGCCGGUUCCAAGCCCGGAUAAAAGUGGAGGGGGCGG [A7C C25U], the self-cleavage was 0.04. With CCGCCUCACACUGCCAAUGCCGGUACCAAGCCCGGAUAAAAGUGGAGGGGGCGG [A7C C25A] the self-cleavage was 0.05. CCGCCUCACACUGCCAAUGCCGGUGCCAAGCCCGGAUAAAAGUGGAGGGGGCGG [A7C C25G] showed a self-cleavage of 0.02. Variant CCGCCUCACACUGCCAAUGCCGGUCCCAAGCCCGGAUAAAAGUGGAGGGGGGGG [A7C C52G] has a self-cleavage of 0.07. Variant CCGCCUCACACUGCCAAUGCCGGUCCCAAGCCCGGAUAAAAGUGGAGGGGGAGG [A7C C52A] has a self-cleavage of 0.06. For CCGCCUCACACUGCCAAUGCCGGUCCCAAGCCCGGAUAAAAGUGGAGGGGGUGG [A7C C52U], the self-cleavage was 0.06. Work on CCGCCUCAAACUGCCAAUGCCGGUCCCAAGCCCGGAUAAAAGUGGAGGGGGCGG [A7C C9A] yielded a self-cleavage of 0.09. CCGCCUCAUACUGCCAAUGCCGGUCCCAAGCCCGGAUAAAAGUGGAGGGGGCGG [A7C C9U] gave a self-cleavage of 0.02. For CCGCCUCAGACUGCCAAUGCCGGUCCCAAGCCCGGAUAAAAGUGGAGGGGGCGG [A7C C9G], the self-cleavage was 0.04. With CCGCCUCACACUACCAAUGCCGGUCCCAAGCCCGGAUAAAAGUGGAGGGGGCGG [A7C G13A] the self-cleavage was 0.02. CCGCCUCACACUUCCAAUGCCGGUCCCAAGCCCGGAUAAAAGUGGAGGGGGCGG [A7C G13U] showed a self-cleavage of 0.01. CCGCCUCACACUCCCAAUGCCGGUCCCAAGCCCGGAUAAAAGUGGAGGGGGCGG [A7C G13C] showed a self-cleavage of 0.02. For CCGCCUCACACUGCAAAUGCCGGUCCCAAGCCCGGAUAAAAGUGGAGGGGGCGG [A7C C15A], the self-cleavage was 0.04. In the case of CCGCCUCACACUGCUAAUGCCGGUCCCAAGCCCGGAUAAAAGUGGAGGGGGCGG [A7C C15U], the self-cleavage is reported as 0.04. With CCGCCUCACACUGCGAAUGCCGGUCCCAAGCCCGGAUAAAAGUGGAGGGGGCGG [A7C C15G] the self-cleavage was 0.07. For CCGCCUCACACUGCCAAUGACGGUCCCAAGCCCGGAUAAAAGUGGAGGGGGCGG [A7C C20A], the self-cleavage was 0.06. With CCGCCUCACACUGCCAAUGGCGGUCCCAAGCCCGGAUAAAAGUGGAGGGGGCGG [A7C C20G] the self-cleavage was 0.01. In the case of CCGCCUCACACUGCCAAUGUCGGUCCCAAGCCCGGAUAAAAGUGGAGGGGGCGG [A7C C20U], the self-cleavage is reported as 0.06. CCGCCUCACACUGCCAAUGCCGGUCCCAAGACCGGAUAAAAGUGGAGGGGGCGG [A7C C31A] showed a self-cleavage of 0.01. In the case of CCGCCUCACACUGCCAAUGCCGGUCCCAAGUCCGGAUAAAAGUGGAGGGGGCGG [A7C C31U], the self-cleavage is reported as 0.05. Work on CCGCCUCACACUGCCAAUGCCGGUCCCAAGGCCGGAUAAAAGUGGAGGGGGCGG [A7C C31G] yielded a self-cleavage of 0.02. Work on CCGCCUCACACUGCCAAUGCCGGUCCCAAGCCGGGAUAAAAGUGGAGGGGGCGG [A7C C33G] yielded a self-cleavage of 0.02. CCGCCUCACACUGCCAAUGCCGGUCCCAAGCCAGGAUAAAAGUGGAGGGGGCGG [A7C C33A] gave a self-cleavage of 0.05. CCGCCUCACACUGCCAAUGCCGGUCCCAAGCCUGGAUAAAAGUGGAGGGGGCGG [A7C C33U] gave a self-cleavage of 0.04. CCGCCUCUCACUGCCAAUGCCGGUCCCAAGCCCGGAUAAAAGUGGAGGGGGCGG [A7C A8U] gave a self-cleavage of 0.06. CCGCCUCGCACUGCCAAUGCCGGUCCCAAGCCCGGAUAAAAGUGGAGGGGGCGG [A7C A8G] gave a self-cleavage of 0.05. Variant CCGCCUCCCACUGCCAAUGCCGGUCCCAAGCCCGGAUAAAAGUGGAGGGGGCGG [A7C A8C] has a self-cleavage of 0.07. In the case of CCGCCUCACACUGCCAAUGCCGGUCCCAAGCGCGGAUAAAAGUGGAGGGGGCGG [A7C C32G], the self-cleavage is reported as 0.02. CCGCCUCACACUGCCAAUGCCGGUCCCAAGCUCGGAUAAAAGUGGAGGGGGCGG [A7C C32U] showed a self-cleavage of 0.02. CCGCCUCACACUGCCAAUGCCGGUCCCAAGCACGGAUAAAAGUGGAGGGGGCGG [A7C C32A] showed a self-cleavage of 0.04. With CCGCCUCACACUGCCAAUUCCGGUCCCAAGCCCGGAUAAAAGUGGAGGGGGCGG [A7C G19U] the self-cleavage was 0.03. For CCGCCUCACACUGCCAAUCCCGGUCCCAAGCCCGGAUAAAAGUGGAGGGGGCGG [A7C G19C], the self-cleavage was 0.02. Work on CCGCCUCACACUGCCAAUACCGGUCCCAAGCCCGGAUAAAAGUGGAGGGGGCGG [A7C G19A] yielded a self-cleavage of 0.05. With CCGCCUCACAGUGCCAAUGCCGGUCCCAAGCCCGGAUAAAAGUGGAGGGGGCGG [A7C C11G] the self-cleavage was 0.04. In the case of CCGCCUCACAAUGCCAAUGCCGGUCCCAAGCCCGGAUAAAAGUGGAGGGGGCGG [A7C C11A], the self-cleavage is reported as 0.06. In the case of CCGCCUCACAUUGCCAAUGCCGGUCCCAAGCCCGGAUAAAAGUGGAGGGGGCGG [A7C C11U], the self-cleavage is reported as 0.05. Variant CCGCCUCACACUGCCAAUGCCGGUCCCAAGCCCGGAUAAAAGUGGAGGGGGCGG [A7C] has a self-cleavage of 0.04. For CCGCCUCACACUGACAAUGCCGGUCCCAAGCCCGGAUAAAAGUGGAGGGGGCGG [A7C C14A], the self-cleavage was 0.04. Work on CCGCCUCACACUGGCAAUGCCGGUCCCAAGCCCGGAUAAAAGUGGAGGGGGCGG [A7C C14G] yielded a self-cleavage of 0.03. With CCGCCUCACACUGUCAAUGCCGGUCCCAAGCCCGGAUAAAAGUGGAGGGGGCGG [A7C C14U] the self-cleavage was 0.04.
